Data: ChEMBL document CHEMBL5260844, “Optimization of PDE3A Modulators for SLFN12-Dependent Cancer Cell Killing” (ACS Med Chem Lett, 2019)
Blank lines part the entries; values can stand above or below the molecule they belong to. The source made the active and inactive calls. No cut-off for these calls is given here.

Assays:
[1] = system: HeLa; test: Cytotoxicity against human HeLa cells assessed as cell growth inhibition measured after 48 hrs by […] reagent based assay; format: functional
[2] = system: A549; test: Cytotoxicity against human A549 cells assessed as cell growth inhibition upto 10 uM measured after 3 days by […] reagent based assay; settings: time 72.0 hrs
[3] = system: SK-MEL3; test: Cytotoxicity against human SK-MEL3 cells assessed as cell growth inhibition upto 10 uM measured after 48 hrs by […] reagent based assay; format: functional; settings: SK-MEL3, 48 h
[4] = Selectivity ratio, ratio of IC50 for human PDE3A to EC50 for cytotoxicity against human HeLa cells
[5] = target: cGMP-inhibited 3',5'-cyclic phosphodiesterase 3A (Homo sapiens, UniProt Q14432); test: Inhibition of human N-terminal His-GST-tagged recombinant PDE3A (669-end residues) using fluorescent labelled cAMP as substrate
[6] = Selectivity ratio, ratio of IC50 for human PDE3B to EC50 for cytotoxicity against human HeLa cells
[7] = target: cGMP-inhibited 3',5'-cyclic phosphodiesterase 3B (Homo sapiens, UniProt Q13370); test: Inhibition of human recombinant PDE3B
[8] = system: HCT-116; test: Cytotoxicity against human HCT-116 cells assessed as cell growth inhibition upto 10 uM measured after 48 hrs by […] reagent based assay; format: functional
Outline: (§1)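 Counterscreen viability assay in HCT116 colorectal cancer cells and IMR90 normal lung fibroblasts, run alongside DNMDP-sensitive lines.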

[9] = system: IMR-90; test: Cytotoxicity against human IMR-90 cells assessed as cell growth inhibition upto 10 uM measured after 48 hrs by […] reagent based assay; format: functional; outline: as §1
[10] = Microsomal stability in human liver microsomes assessed as parent compound remaining measured after 1 hr in presence of NADPH by UHPLC-MS analysis; format: ADME, Microsome; settings: read-out: Stability
Outline: (§2)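 Test compound incubated with human or mouse liver microsomes. Percent remaining at 1 h reported as the average of three values.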

[11] = Plasma protein binding in mouse incubated for 5 hrs by UPLC-MS method; format: ADME, cell-free; settings: read-out: PPB (converted)
Outline: (§3)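 Plasma protein binding, human and mouse, reported as % bound, average of three values.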

[12] = Plasma protein binding in human incubated for 5 hrs by UPLC-MS method; format: ADME, cell-free; settings: read-out: PPB (converted); outline: as §3
[13] = Stability in mouse plasma assessed as parent compound remaining after 5 hrs; format: ADME, cell-free; settings: read-out: Stability
Outline: (§4)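 Human or mouse plasma incubation. Percent parent remaining at 5 h, average of three values.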

[14] = Microsomal stability in mouse liver microsomes assessed as parent compound remaining at 1 uM measured after 1 hr in presence of NADPH by UHPLC-MS analysis; format: ADME, Microsome; settings: read-out: Stability; outline: as §2
[15] = Stability in human plasma assessed as parent compound remaining after 5 hrs; format: ADME, cell-free; settings: read-out: Stability; outline: as §4
[16] = target: Ribonuclease SLFN12 (Homo sapiens) (UniProt Q8IYM2); test: Stabilization of PDE3A/V5-epitope tagged SLFN12 interaction in human HeLa cells at 10 uM incubated for 8 hrs by immunoblotting analysis; format: cell-based
Outline: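 HeLa cells transfected with a plasmid expressing V5-tagged SLFN12, then exposed to 10 µM compound for 8 h. Lysates immunoprecipitated with anti-PDE3A antibody for endogenous PDE3A. Co-precipitated SLFN12-V5 detected by immunoblot with anti-V5 antibody.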

Sequence of cGMP-inhibited 3',5'-cyclic phosphodiesterase 3B (Q13370 whole entry): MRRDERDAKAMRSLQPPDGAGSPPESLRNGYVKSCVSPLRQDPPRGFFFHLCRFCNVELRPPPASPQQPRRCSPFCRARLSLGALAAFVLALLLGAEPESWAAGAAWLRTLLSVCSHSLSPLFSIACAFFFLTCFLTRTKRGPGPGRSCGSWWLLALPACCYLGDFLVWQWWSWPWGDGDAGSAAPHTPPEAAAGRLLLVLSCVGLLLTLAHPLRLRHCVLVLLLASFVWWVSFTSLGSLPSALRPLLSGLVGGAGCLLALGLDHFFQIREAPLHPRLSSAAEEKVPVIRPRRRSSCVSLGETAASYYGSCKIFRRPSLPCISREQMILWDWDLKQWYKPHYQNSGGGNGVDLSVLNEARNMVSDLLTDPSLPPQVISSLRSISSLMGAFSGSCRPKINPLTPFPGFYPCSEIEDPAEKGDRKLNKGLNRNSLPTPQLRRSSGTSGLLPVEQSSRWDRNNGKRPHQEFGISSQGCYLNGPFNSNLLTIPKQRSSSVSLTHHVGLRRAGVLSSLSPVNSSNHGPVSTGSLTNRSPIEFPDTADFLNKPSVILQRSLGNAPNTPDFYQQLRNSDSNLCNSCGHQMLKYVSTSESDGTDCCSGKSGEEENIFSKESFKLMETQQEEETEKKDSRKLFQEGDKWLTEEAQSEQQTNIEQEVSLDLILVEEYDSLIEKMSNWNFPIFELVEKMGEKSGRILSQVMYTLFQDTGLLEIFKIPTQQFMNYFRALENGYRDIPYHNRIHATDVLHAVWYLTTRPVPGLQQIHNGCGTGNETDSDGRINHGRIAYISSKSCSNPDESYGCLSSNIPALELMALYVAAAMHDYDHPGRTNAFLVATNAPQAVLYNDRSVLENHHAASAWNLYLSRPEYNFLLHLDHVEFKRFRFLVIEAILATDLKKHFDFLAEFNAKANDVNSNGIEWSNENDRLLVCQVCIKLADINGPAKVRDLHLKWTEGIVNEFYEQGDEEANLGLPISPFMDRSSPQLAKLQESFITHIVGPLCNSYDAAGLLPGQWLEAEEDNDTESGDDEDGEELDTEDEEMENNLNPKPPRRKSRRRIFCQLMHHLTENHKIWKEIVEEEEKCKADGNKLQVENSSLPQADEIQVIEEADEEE
Sequence of cGMP-inhibited 3',5'-cyclic phosphodiesterase 3A (Q14432 whole entry): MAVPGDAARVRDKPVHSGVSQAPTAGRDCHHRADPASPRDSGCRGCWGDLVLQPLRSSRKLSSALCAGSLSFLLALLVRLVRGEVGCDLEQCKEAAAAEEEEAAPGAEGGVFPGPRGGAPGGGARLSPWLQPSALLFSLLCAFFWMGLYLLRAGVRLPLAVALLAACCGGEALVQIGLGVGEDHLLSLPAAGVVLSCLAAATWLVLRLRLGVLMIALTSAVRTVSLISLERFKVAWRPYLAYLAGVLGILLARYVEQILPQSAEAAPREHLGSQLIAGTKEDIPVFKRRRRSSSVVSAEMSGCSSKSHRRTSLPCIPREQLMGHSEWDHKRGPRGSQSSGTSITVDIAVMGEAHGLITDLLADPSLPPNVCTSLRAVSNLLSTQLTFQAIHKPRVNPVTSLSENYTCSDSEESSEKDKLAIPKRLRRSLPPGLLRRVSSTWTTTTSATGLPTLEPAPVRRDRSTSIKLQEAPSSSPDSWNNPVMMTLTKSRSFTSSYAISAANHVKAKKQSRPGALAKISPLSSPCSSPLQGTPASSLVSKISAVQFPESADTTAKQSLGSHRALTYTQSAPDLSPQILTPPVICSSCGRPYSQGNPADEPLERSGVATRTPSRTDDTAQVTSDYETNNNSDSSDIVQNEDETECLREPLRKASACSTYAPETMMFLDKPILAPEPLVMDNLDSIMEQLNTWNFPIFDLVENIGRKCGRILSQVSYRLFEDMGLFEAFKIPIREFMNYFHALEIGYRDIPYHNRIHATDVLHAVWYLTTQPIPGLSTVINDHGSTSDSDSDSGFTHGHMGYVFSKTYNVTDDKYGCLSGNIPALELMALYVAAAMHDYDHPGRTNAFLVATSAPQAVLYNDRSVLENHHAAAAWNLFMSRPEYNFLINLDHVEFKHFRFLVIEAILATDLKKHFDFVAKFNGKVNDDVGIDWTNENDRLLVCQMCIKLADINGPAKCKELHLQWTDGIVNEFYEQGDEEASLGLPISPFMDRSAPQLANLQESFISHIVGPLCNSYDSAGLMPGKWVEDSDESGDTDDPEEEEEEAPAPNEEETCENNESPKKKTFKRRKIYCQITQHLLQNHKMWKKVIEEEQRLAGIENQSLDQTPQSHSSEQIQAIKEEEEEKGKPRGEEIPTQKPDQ
Sequence of Ribonuclease SLFN12 (Homo sapiens) (Q8IYM2 whole entry): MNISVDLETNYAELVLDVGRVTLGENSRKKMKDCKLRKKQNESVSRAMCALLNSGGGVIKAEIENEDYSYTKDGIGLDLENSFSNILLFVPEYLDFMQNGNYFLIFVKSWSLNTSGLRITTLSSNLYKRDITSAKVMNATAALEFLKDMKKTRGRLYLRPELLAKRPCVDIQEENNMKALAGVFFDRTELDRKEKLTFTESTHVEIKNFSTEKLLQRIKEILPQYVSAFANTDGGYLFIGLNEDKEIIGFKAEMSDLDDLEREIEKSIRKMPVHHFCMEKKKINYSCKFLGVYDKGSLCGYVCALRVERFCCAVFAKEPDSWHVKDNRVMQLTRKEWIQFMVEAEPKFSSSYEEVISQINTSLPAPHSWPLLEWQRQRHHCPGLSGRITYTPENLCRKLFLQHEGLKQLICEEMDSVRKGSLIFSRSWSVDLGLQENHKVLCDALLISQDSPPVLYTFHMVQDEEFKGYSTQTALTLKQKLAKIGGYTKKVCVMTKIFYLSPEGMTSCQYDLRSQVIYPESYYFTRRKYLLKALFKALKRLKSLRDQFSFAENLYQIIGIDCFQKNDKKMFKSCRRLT

Structure (SMILES): CCN(CC)c1ccc(C2=NNC(=O)C[C@H]2C)cc1
EC50 [1]: 3.3 nM
Activity [2]: inactive

IC50 [5]: 2000 nM
IC50 [7]: 3500 nM
Structure (SMILES): C[C@@H]1CC(=O)NN=C1c1ccc(N2CCN(C)CC2)cc1
EC50 [3]: 684 nM
Ratio IC50/EC50 [4]: 2.4
EC50 [1]: 310 nM
Ratio IC50/EC50 [6]: 2.4
Activity [2]: inactive

Structure (SMILES): CCNc1ccc(C2=NNC(=O)C[C@H]2C)cc1[N+](=O)[O-]
EC50 [1]: 1.1 nM
Activity [2]: inactive

Structure (SMILES): C[C@@H]1CC(=O)NN=C1c1ccc(N)cc1
EC50 [1]: > 1000 nM
Activity [2]: inactive

Structure (SMILES): CCN(CC)c1ccc(C2=NNC(=O)C[C@H]2C)cc1[N+](=O)[O-]
EC50 [1]: 3.8 nM
Activity [2]: inactive

Structure (SMILES): C/C=C/c1ccc(C2=NNC(=O)C[C@H]2C)cc1
EC50 [1]: 8.8 nM
Activity [2]: inactive

Structure (SMILES): C[C@@H]1CC(=O)NN=C1c1ccc(C2CCCCC2)cc1
Activity [8]: inactive
EC50 [1]: 7.7 nM
Activity [9]: inactive
Activity [2]: inactive

Structure (SMILES): C[C@@H]1CC(=O)NN=C1c1ccc(N2CCOCC2)c(Cl)c1
EC50 [1]: 4.5 nM
Activity [2]: inactive

remaining at 1 h [10]: 94%
fraction unbound at 5 h [11]: 0.58
fraction unbound at 5 h [12]: 0.53
IC50 [5]: 120 nM
remaining at 5 h [13]: 105%
remaining at 1 h, 1 µM [14]: 99%
IC50 [7]: 260 nM
remaining at 5 h [15]: 87%
Structure (SMILES): CC1CC(=O)NN=C1c1ccc(N2CCOCC2)cc1 (racemic)
Activity [8]: inactive
EC50 [3]: 11 nM
Ratio IC50/EC50 [4]: 2.4
EC50 [1]: 36 nM
Activity [9]: inactive
Ratio IC50/EC50 [6]: 2.4
Activity [2]: inactive

Structure (SMILES): C[C@H]1CC(=O)NN=C1c1ccc(N2CCOCC2)c(F)c1
Activity [8]: inactive
EC50 [1]: > 1000 nM
Activity [9]: inactive
Activity [2]: inactive

Structure (SMILES): C[C@@H]1CC(=O)NN=C1c1ccc(I)cc1
EC50 [1]: 7.1 nM
Activity [2]: inactive

remaining at 1 h [10]: 81%
fraction unbound at 5 h [11]: 0.19
fraction unbound at 5 h [12]: 0.13
remaining at 5 h [13]: 86%
remaining at 1 h, 1 µM [14]: 92%
remaining at 5 h [15]: 93%
Structure (SMILES): C[C@@H]1CC(=O)NN=C1c1ccc(Cl)cc1
Activity [8]: inactive
EC50 [3]: 29 nM
EC50 [1]: 33 nM
Activity [9]: inactive
Activity [2]: inactive

Structure (SMILES): Cc1nc2cc(C3=NNC(=O)C[C@H]3C)ccc2[nH]1
EC50 [1]: > 1000 nM
Activity [2]: inactive

Structure (SMILES): CC(=O)Nc1ccc(C2=NNC(=O)C[C@H]2C)cc1C(C)=O
EC50 [1]: 130 nM
Activity [2]: inactive

remaining at 1 h [10]: 89%
fraction unbound at 5 h [11]: 0.1
fraction unbound at 5 h [12]: 0.1
remaining at 5 h [13]: 96%
remaining at 1 h, 1 µM [14]: 26%
remaining at 5 h [15]: 104%
Structure (SMILES): CCN(CC)c1ccc(C2=NNC(=O)CC2C)cc1 (racemic)
EC50 [1]: 8.8 nM
Activity [2]: inactive

Structure (SMILES): CC(=O)Nc1ccc(C2=NNC(=O)C[C@H]2C)cc1Br
EC50 [1]: 21 nM
Activity [2]: inactive

remaining at 1 h [10]: 108%
fraction unbound at 5 h [11]: 0.48
fraction unbound at 5 h [12]: 0.44
remaining at 5 h [13]: 96%
remaining at 1 h, 1 µM [14]: 82%
remaining at 5 h [15]: 93%
Structure (SMILES): CC1CC(=O)NN=C1c1ccc(F)c(F)c1 (racemic)
EC50 [1]: 64 nM
Activity [2]: inactive

remaining at 1 h [10]: 109%
fraction unbound at 5 h [11]: 0.45
fraction unbound at 5 h [12]: 0.43
remaining at 5 h [13]: 101%
remaining at 1 h, 1 µM [14]: 102%
remaining at 5 h [15]: 80%
Structure (SMILES): CC1CC(=O)NN=C1c1ccc(N2CCOCC2)c(F)c1 (racemic)
EC50 [1]: 2.8 nM
Activity [2]: inactive

IC50 [5]: 8 nM
IC50 [7]: 14 nM
Structure (SMILES): C[C@@H]1CC(=O)NN=C1c1ccc(Cl)c(Cl)c1
EC50 [3]: 5.6 nM
Ratio IC50/EC50 [4]: 2.4
EC50 [1]: 4.5 nM
Ratio IC50/EC50 [6]: 2.4
Activity [2]: inactive

Structure (SMILES): C[C@@H]1CC(=O)NN=C1c1ccc(F)cc1
EC50 [1]: 410 nM
Activity [2]: inactive

Structure (SMILES): C[C@@H]1CC(=O)NN=C1c1ccc(N2CCOCC2)cc1
EC50 [1]: 13 nM
Activity [2]: inactive

remaining at 1 h [10]: 95%
Activity [16]: Active
fraction unbound at 5 h [11]: 0.08
fraction unbound at 5 h [12]: 0.13
IC50 [5]: 25 nM
remaining at 5 h [13]: 87%
remaining at 1 h, 1 µM [14]: 23%
IC50 [7]: 100 nM
remaining at 5 h [15]: 85%
Structure (SMILES): CCN(CC)c1ccc(C2=NNC(=O)CC2C)cc1[N+](=O)[O-] (centres undefined)
Activity [8]: inactive
EC50 [3]: 12 nM
Activity [9]: inactive
Activity [2]: inactive

Structure (SMILES): CCN(CC)c1ccc(C2=NNC(=O)CC2C)cc1N (centres undefined)
EC50 [1]: 240 nM
Activity [2]: inactive

Structure (SMILES): CCN(CC)c1ccc(C2=NNC(=O)C2(C)C)cc1
EC50 [1]: > 1000 nM
Activity [2]: inactive

Structure (SMILES): CCN(CC)c1ccc(C2=NNC(=O)CC2C)cc1NC(C)=O (centres undefined)
EC50 [1]: > 1000 nM
Activity [2]: inactive

Structure (SMILES): CC(=O)Nc1ccc(C2=NNC(=O)C[C@H]2C)cc1[N+](=O)[O-]
Activity [8]: inactive
EC50 [3]: 4.2 nM
EC50 [1]: 4.9 nM
Activity [9]: inactive
Activity [2]: inactive

Structure (SMILES): C[C@@H]1CC(=O)NN=C1c1ccc(C2=CCCCC2)cc1
EC50 [1]: 2.2 nM
Activity [2]: inactive

Structure (SMILES): C[C@H]1CC(=O)NN=C1c1ccc(F)c(F)c1
EC50 [1]: > 1000 nM
Activity [2]: inactive

Structure (SMILES): CCCc1ccc(C2=NNC(=O)C[C@H]2C)cc1
EC50 [1]: 16 nM
Activity [2]: inactive

Structure (SMILES): C[C@@H]1CC(=O)NN=C1c1ccc(-n2cnnc2)cc1
EC50 [1]: > 1000 nM
Activity [2]: inactive

Structure (SMILES): CCN1N=C(c2ccc(N(CC)CC)c([N+](=O)[O-])c2)C(C)CC1=O (racemic)
Activity [8]: inactive
EC50 [1]: > 1000 nM
Activity [9]: inactive
Activity [2]: inactive

Structure (SMILES): CC1(C)C(=O)NN=C1c1ccc(N2CCOCC2)cc1
EC50 [1]: > 1000 nM
Activity [2]: inactive

Structure (SMILES): CC1(C)C(=O)NN=C1c1ccc(N)cc1
EC50 [1]: > 1000 nM
Activity [2]: inactive

IC50 [5]: 24 nM
IC50 [7]: 16 nM
Structure (SMILES): CC(=O)Nc1ccc(C2=NNC(=O)C[C@H]2C)cc1
EC50 [1]: > 1000 nM
Activity [2]: inactive

Structure (SMILES): C#Cc1cc(C2=NNC(=O)C[C@H]2C)ccc1NC(C)=O
EC50 [1]: 65 nM
Activity [2]: inactive

Structure (SMILES): CC(=O)Nc1ccc(C2=NNC(=O)C[C@H]2C)cc1N
EC50 [1]: > 1000 nM
Activity [2]: inactive

IC50 [5]: 8 nM
IC50 [7]: 10 nM
Structure (SMILES): CC(=O)Nc1ccc(C2=NNC(=O)C[C@H]2C)cc1Cl
EC50 [3]: 31 nM
Ratio IC50/EC50 [4]: 0.38
EC50 [1]: 24 nM
Ratio IC50/EC50 [6]: 0.38
Activity [2]: inactive

Structure (SMILES): C[C@@H]1CC(=O)NN=C1c1ccc(F)c(F)c1
Activity [8]: inactive
EC50 [1]: 22 nM
Activity [9]: inactive
Activity [2]: inactive

Structure (SMILES): CC1(C)C(=O)NN=C1c1ccc(Cl)cc1
EC50 [1]: > 1000 nM
Activity [2]: inactive

Structure (SMILES): CCNc1ccc(C2=NNC(=O)C[C@H]2C)cc1
EC50 [1]: 71 nM
Activity [2]: inactive

remaining at 1 h [10]: 83%
fraction unbound at 5 h [11]: 0.46
fraction unbound at 5 h [12]: 0.44
remaining at 5 h [13]: 108%
remaining at 1 h, 1 µM [14]: 105%
remaining at 5 h [15]: 104%
Structure (SMILES): C[C@@H]1CC(=O)NN=C1c1ccc(-c2cncnc2)cc1
Activity [8]: inactive
EC50 [1]: 13 nM
Activity [9]: inactive
Activity [2]: inactive
